Data set [1] concerns the target T1, Human immunodeficiency virus type 1 integrase (Human immunodeficiency virus 1, UniProt Q7ZJM1). The experiment in a line: Inhibition of HIV1 integrase-mediated 3' processing of viral DNA after 30 mins by PAGE.
The target of data set [2] is T1, Human immunodeficiency virus type 1 integrase. As to the kind of experiment: Inhibition of HIV1 integrase-mediated single strand tansfer of viral DNA after 30 mins by PAGE.
Data set [3] has as its system Human immunodeficiency virus 1. As to the kind of experiment: Antiviral activity against HIV1 pNL4.3 infected in human TZM-bl cells by luciferase reporter gene assay. The class given is functional, organism-based. (Reporter assays use an easily measured gene product as a stand-in for the process of interest.)
Data set [4] is described as follows: Cytotoxicity against human TZM-bl cells infected with HIV1 pNL4.3. The class given is cell-based. Put shortly: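 CC50 is the cytostatic concentration required to kill 50% of TZM-bl cells.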
Data set [5] can be described thus: Selectivity index, ratio of CC50 against human TZM-bl cells to EC50 for inhibition of HIV1 integrase activity in TZM-bl cells infected with HIV1 pNL4.3. The class given is toxicity, cell-based. The note with it: read-out: Ratio CC50/EC50. Put shortly:
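SI is calculated as the CC50 in TZM-bl cells divided by the antiviral EC50.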

A value given as a limit tells only on which side of the number the result lay.

T1 sequence (Q7ZJM1 whole entry): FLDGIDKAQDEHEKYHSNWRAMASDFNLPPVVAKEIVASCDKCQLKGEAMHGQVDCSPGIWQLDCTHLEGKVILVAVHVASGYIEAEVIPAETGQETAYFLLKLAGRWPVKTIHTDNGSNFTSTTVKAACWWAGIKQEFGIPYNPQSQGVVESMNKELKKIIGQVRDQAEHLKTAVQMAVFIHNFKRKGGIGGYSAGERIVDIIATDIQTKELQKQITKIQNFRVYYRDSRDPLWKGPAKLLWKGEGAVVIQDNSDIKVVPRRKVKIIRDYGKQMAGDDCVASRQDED

As for `CN1C(=O)C(O)=C(C(=O)c2ccccc2)C1c1ccc([N+](=O)[O-])cc1` (stereo not given), the 50% inhibitory concentration (IC50) in data set [1] and in data set [2] was over 100 µM in each case.
For the compound `CN1C(=O)C(O)=C(C(=O)c2ccccc2)C1c1cccc(Cl)c1` (stereo not given), the IC50 in data set [1] and in data set [2] was over 100 µM throughout.
Take `COc1ccc(CCN2C(=O)C(O)=C(C(=O)c3ccccc3)C2c2ccc(O)cc2)cc1` (stereo not given): the EC50 entry in data set [3] (tzm-bl) was “Not Active”. The IC50 in data set [1] was over 100 µM; in data set [2], 100 µM. Besides, it took 459 µM to reach half-maximal cytotoxicity in data set [4] (CC50).
Turning to `CN1C(=O)C(O)=C(C(=O)c2ccccn2)C1c1cccc(Cl)c1` (stereo not given), the IC50 in data set [1] and in data set [2] was over 100 µM throughout.
`COc1ccc(CCN2C(=O)C(O)=C(C(=O)c3ccccn3)C2c2cccc(Cl)c2)cc1` (stereo not given): in data set [3] (Human immunodeficiency virus 1, pNL4.3, TZM-bl, read-out: EC50), the EC50 was 0.317 µM. The IC50 was found to be 77 µM in data set [1] and 40 µM in data set [2]. In data set [4], this compound gave a CC50 of 26.6 µM. In data set [5], the selectivity ratio amounted to 83.7.
In the case of `COc1ccc(CCN2C(=O)C(O)=C(C(=O)c3ccccc3)C2c2ccccc2)cc1` (stereo not given), in data set [3] (tzm-bl), the EC50 result was “Not Active”. For the same compound, the IC50 in data set [1] amounted to 80 µM; in data set [2] it was 45 µM. Further, the CC50 in data set [4] came to 830 µM.
`O=C(C1=C(O)C(=O)N(c2ccccc2)C1c1ccc([N+](=O)[O-])cc1)c1ccccc1` (stereo not given): the EC50 entry in data set [3] (tzm-bl) is “Not Active”. Also, the values for the IC50 in data set [1] and in data set [2] were 89 µM and 44 µM, respectively. The CC50 in data set [4] was found to be 790 µM.
With `CC(C)CN1C(=O)C(O)=C(C(=O)c2ccccc2)C1c1ccccc1` (stereo not given), the half-inhibitory concentration (IC50) in data set [1] and in data set [2] was over 100 µM each time.

By IC50 is commonly meant the point on the concentration scale where inhibition reaches its midpoint. The EC50 is the concentration that produces a half-maximal response. The term CC50 denotes the concentration at which the toxic effect on the cells reaches its halfway point. A higher CC50 goes with lower toxicity to the cells.

Values taken from ChEMBL document CHEMBL1909641, “Rational design of 2-pyrrolinones as inhibitors of HIV-1 integrase” (Bioorg Med Chem Lett, 2011).
